Data: PubChem BioAssay
Inconclusive results are not listed.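 Rule for the calls, unless noted: active = viability increase at or above a cutoff of the median across tested compounds plus 3 SD (cut at about 8.5% in these data, passing the limit was not always enough); inconclusive = some gains above the cutoff, reason not given; inactive = the rest.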

How the values were obtained:
[1] = OD615 S. cerevisiae growth inhibition, permissive medium, pilot counter-assay, permissive growth control for S. cerevisiae lifespan shortening project (AID 705;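 active = growth inhibition above 25% in both replicates, a cutoff set 3 SD above the mean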); details: OD615, 24 h, at 10 µM, stronger effect = higher value
Outline: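 assay system = Saccharomyces cerevisiae strain carrying genetically modified DeaD replicative-lifespan system | technique = absorbance (optical density) at 615 nm | buffer or medium = permissive raffinose/galactose medium | timing = cells pre-grown 4 h, then 24 h compound exposure, 30 °C humidified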

[2] = Restrictive medium S. cerevisiae growth inhibition, OD615, pilot screen of yeast lifespan reduction project, restrictive growth control (AID 706;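 active = growth inhibition above a set limit, 3 SD over mean compound inhibition, in both replicates, cut at about 43% in these data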;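 note: modified DeaD lifespan yeast strain shifted to restrictive glucose medium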); details: OD615, 48 h, at 10 µM, stronger effect = higher value
Outline: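 System: modified S. cerevisiae. Buffer or medium: CSMM-D glucose medium. Incubation: 4 h pre-growth plus 48 h compound exposure, 30 °C. Detection: absorbance (optical density) measured at 615 nm.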

[3] = viability gain of MRP-1-high H69AR cells under doxorubicin, pilot screen, MRP-1 activator project, CellTiter-Glo, duplicate (AID 807); details: H69AR viability with doxorubicin, CellTiter-Glo luminescence; at 10 µM; stronger effect = higher value;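 note: compound pretreatment 18-22 h then 72 h combined with doxorubicin; 0% = doxorubicin alone and 100% = vehicle without doxorubicin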
[4] = growth suppression of beta-catenin knockout HCT116, pilot screen, human colon tumor cells (AID 823;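 active = cell viability at or below a set limit in both duplicate runs, the limit being the all-compound median minus 4 SD, cut at about 23% in these data, passing the limit was not always enough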;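 note: 0% = wells killed by 20 µM Hyamine and 100% = untreated DMSO cell wells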); details: CellTiter-Glo, 60 h, at 10 µM, stronger effect = lower value
[5] = growth suppression of PTEN-deleted HCT116, pilot screen, cell-based, HCT116 clonal line, CellTiter-Glo (AID 824;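 active = viability at or below 27.92% in each of two runs, the all-compound median minus 4 SD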;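 note: 0% = 20 µM Hyamine control and 100% = vehicle cell control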); details: 60 h, at 10 µM, stronger effect = lower value
[6] = inhibitors of the yeast RAM network, pilot screen, dse1pr::URA3 reporter, 5-FOA selection (AID 869;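 active = inhibition over a set limit, the all-compound mean plus 3 SD, in both replicate runs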;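 note: 0% = DMSO wells with no growth and 100% = 10 µM 1-NA-PP1 with full growth; RAM network block rescues cells from 5-FOA so hits raise OD615 growth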); details: S. cerevisiae dse1pr::URA3 5-FOA growth, OD615, 2 d; at 10 µM; stronger effect = higher value; strain carries analog-sensitive mutant Cbk1 kinase
[7] = RAM signaling pathway blockade in yeast – S. cerevisiae, Pdr1DBD-CYC8 efflux-inhibited sensitized strain, primary screen (AID 1298;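 active = RAM network inhibition above 8.4% in each of two replicates, 3 SD over the compound average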;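 note: 0% = DMSO untreated cells without growth and 100% = 10 µM 1-NA-PP1 full growth; higher means more yeast growth rescued from 5-FOA killing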); details: S. cerevisiae cbk1-as DSE1-URA3 strain, 5-FOA growth OD615, 2 d; at 50 µM; stronger effect = higher value

Cc1cc(C)c(OCC(=O)Nc2cccc(NC(=O)c3ccco3)c2)c(Br)c1
inactive: growth inhibition [1] -3.62% | growth inhibition [2] 4.23% | viability increase [3] -3.03% | viability [4] 56.1% | viability [5] 60.8% | inhibition [6] 0.45% | RAM network inhibition [7] 3.46%

C=CCn1c(SCC(=O)N2CCN(c3ccc(F)cc3)CC2)nnc1-c1ccco1
inactive: growth inhibition [1] 3.6% | growth inhibition [2] 1.48% | viability increase [3] -2.41% | viability [4] 60.7% | viability [5] 73.1% | inhibition [6] 1.71% | RAM network inhibition [7] 11.3%

Cc1ccc(Oc2ccccc2)c(NC=O)c1
inactive: growth inhibition [1] -2.02% | growth inhibition [2] 11.4% | viability increase [3] -3.07% | viability [4] 96.2% | viability [5] 90.4% | inhibition [6] -0.085% | RAM network inhibition [7] 1.17%

O=C(Cn1c(=O)oc2cc(S(=O)(=O)N3CCCCCC3)ccc21)NC1CCCCCCC1
inactive: growth inhibition [1] -9.87% | growth inhibition [2] -14.8% | viability increase [3] -7.86% | viability [4] 95.2% | viability [5] 88.5% | inhibition [6] 4.98% | RAM network inhibition [7] 10.5%

COc1ccc(Cc2nnc(NC(=O)c3c(-c4ccccc4)noc3C)s2)cc1
inactive: growth inhibition [1] -14% | growth inhibition [2] -3.4% | viability increase [3] 0.94% | viability [4] 88.3% | viability [5] 85.2% | inhibition [6] 1.82% | RAM network inhibition [7] 5.46%

CCOc1ccc(-n2c(Cc3cc(=O)[nH]c(=O)[nH]3)nnc2SC(C)C(=O)OC)cc1 (stereo not drawn)
inactive: growth inhibition [1] -4.41% | growth inhibition [2] 2.84% | viability increase [3] 0.2% | viability [4] 101% | viability [5] 103% | inhibition [6] 0.31% | RAM network inhibition [7] 3.49%

COCCCNC(=O)c1cc2c(-c3ccc(Cl)cc3)nn(C)c2s1
inactive: growth inhibition [1] -0.14% | growth inhibition [2] 1.75% | viability increase [3] -6.69% | viability [4] 82.9% | viability [5] 84.5% | inhibition [6] 3.08% | RAM network inhibition [7] 3.67%

COc1ccc(NC(=O)C2CCCN(S(=O)(=O)c3cccc4cccnc34)C2)cc1 (stereo not drawn)
inactive: growth inhibition [1] -12.6% | growth inhibition [2] 4.72% | viability increase [3] -0.46% | viability [4] 88.2% | viability [5] 85.5% | inhibition [6] 2.36% | RAM network inhibition [7] 6.27%

COc1ccc(N2CCN(C(=O)C34CCC(C)(C(=O)C3)C4(C)C)CC2)cc1 (stereo not drawn)
inactive: growth inhibition [1] -1.5% | growth inhibition [2] 0.815% | viability increase [3] -0.51% | viability [4] 88% | viability [5] 91.8% | inhibition [6] 1.86% | RAM network inhibition [7] -0.21%

O=NC1=C(c2c(O)[nH]c3ccccc23)CCCC1
inactive: growth inhibition [1] -3.26% | growth inhibition [2] -12% | viability increase [3] -5.46% | viability [4] 91% | viability [5] 93.9% | inhibition [6] 1.6% | RAM network inhibition [7] 4.71%

COc1ccccc1N(CC(O)CN1C(=O)NC(C)(C)C1=O)S(=O)(=O)c1ccc(C)cc1 (stereo not drawn)
inactive: growth inhibition [1] -7.72% | growth inhibition [2] -4.29% | viability increase [3] -0.66% | viability [4] 101% | viability [5] 99.9% | inhibition [6] 1.41% | RAM network inhibition [7] 5.03%

O=C(CCn1c(=S)[nH]c2ccccc2c1=O)N1CCOCC1
inactive: growth inhibition [1] -0.255% | growth inhibition [2] 9.25% | viability increase [3] 0.5% | viability [4] 105% | viability [5] 103% | inhibition [6] 0.715% | RAM network inhibition [7] -0.13%

Cc1cc(C)nc(NS(=O)(=O)c2ccc(Br)s2)c1
inactive: growth inhibition [1] -1.63% | growth inhibition [2] -7.46% | viability increase [3] -0.89% | viability [4] 95.9% | viability [5] 93.5% | inhibition [6] 0.28% | RAM network inhibition [7] 9.36%

O=C(NCCN1CCOCC1)c1ccc2c(c1)N(Cc1ccccc1)CCS2
inactive: growth inhibition [1] -1.33% | growth inhibition [2] -3.97% | viability increase [3] -2.25% | viability [4] 93.2% | viability [5] 94.5% | inhibition [6] 1.02% | RAM network inhibition [7] 6.44%

c1csc(CCNc2ncnc3sc4c(c23)CCC4)c1
inactive: growth inhibition [1] -5.19% | growth inhibition [2] 13.9% | viability increase [3] -5.93% | viability [4] 39.9% | viability [5] 50.1% | inhibition [6] 0.385% | RAM network inhibition [7] -0.9%

Clc1cccc(Nc2ncnc3c2cnn3-c2ccccc2)c1
inactive: growth inhibition [1] -15.3% | growth inhibition [2] -12.2% | viability increase [3] -2.07% | viability [4] 82.5% | viability [5] 78.6% | inhibition [6] 2.04% | RAM network inhibition [7] 4.85%

CCn1c(SCC(=O)N2CCOCC2)nc(O)cc1=O
inactive: growth inhibition [1] -6.62% | growth inhibition [2] -12.7% | viability increase [3] -0.84% | viability [4] 105% | viability [5] 103% | inhibition [6] 2.59% | RAM network inhibition [7] 1.54%

CC(=O)Nc1ccc(S(=O)(=O)NCc2ccc3c(c2)cc(C)n3C)cc1
inactive: growth inhibition [1] 8.2% | growth inhibition [2] 10.1% | viability increase [3] 0.21% | viability [4] 101% | viability [5] 99.2% | inhibition [6] 3.49% | RAM network inhibition [7] 2.12%

Cc1cc2c3nonc3ccc2n1-c1ccccc1
inactive: growth inhibition [1] -16.1% | growth inhibition [2] -15% | viability increase [3] -2.59% | viability [4] 83% | viability [5] 86% | inhibition [6] 0.9% | RAM network inhibition [7] 6.15%

Cc1ccc(N(C)C(=O)N2CCN(S(=O)(=O)c3ccc(C)cc3)CC2)cc1
inactive: growth inhibition [1] -1.22% | growth inhibition [2] -7.74% | viability increase [3] -1.03% | viability [4] 93.7% | viability [5] 96.6% | inhibition [6] 0.215% | RAM network inhibition [7] 6.2%

CCOc1ccc(N=C2NC(=O)C(CC(=O)O)S2)cc1 (stereo not drawn)
inactive: growth inhibition [1] -5.86% | growth inhibition [2] 3% | viability increase [3] -0.06% | viability [4] 104% | viability [5] 101% | inhibition [6] 2.49% | RAM network inhibition [7] 2.45%

CC12CCC(C(=O)Nc3ccc4c(c3)OCCO4)(OC1=O)C2(C)C (stereo not drawn)
inactive: growth inhibition [1] -20.5% | growth inhibition [2] -5.64% | viability increase [3] -0.01% | viability [4] 93.7% | viability [5] 97.8% | inhibition [6] 1.28% | RAM network inhibition [7] -0.36%

O=C1C(=C(O)c2ccccc2)C(=O)c2ccccc21
inactive: growth inhibition [1] -20.4% | growth inhibition [2] 2.15% | viability increase [3] -3.04% | viability [4] 107% | viability [5] 103% | inhibition [6] -0.26% | RAM network inhibition [7] -1.88%

Cc1nc(=O)c(-c2ccccc2)c(C)n1CC1CCCO1 (stereo not drawn)
inactive: growth inhibition [1] -7.12% | growth inhibition [2] -9.15% | viability increase [3] -2.44% | viability [4] 99.8% | viability [5] 96.4% | inhibition [6] 1.38% | RAM network inhibition [7] 0.16%
